IDH1 mut inh – inhibitors of IDH1 R132H reductase, primary screen, biochemical, plate reader, single point; Isocitrate dehydrogenase [NADP] cytoplasmic (Homo sapiens), O75874; inhibition, % at 10 µM; AID 624101, 2012; diaphorase/resazurin fluorescence, 60 min; 70,000 tested, 0.18% active; in the data active = inhibition above about 34%; inconclusive = no clear call, values can overlap the other calls; inactive = below about 11%;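 also: 0% = DMSO and 100% = no enzyme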
KDM4C inh – inhibitors of GASC-1 (KDM4C) histone demethylase, primary screen, biochemical, single concentration HTS; Lysine-specific demethylase 4C (Homo sapiens), Q9H3R0; GST-KDM4C 2-372, H3K9me3 peptide, LANCE TR-FRET; inhibition, % at 12.5 µM; 96,000 tested, 0.15% active; AID 720574, 2013;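 active = mean replicate inhibition above about 25%, with at least 55% of replicates also reaching it, limit read from the data, passing the limit was not always enough; inconclusive = only one of those two conditions met; inactive = neither condition met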
Target sequence (Q9H3R0 2-372 limits assumed): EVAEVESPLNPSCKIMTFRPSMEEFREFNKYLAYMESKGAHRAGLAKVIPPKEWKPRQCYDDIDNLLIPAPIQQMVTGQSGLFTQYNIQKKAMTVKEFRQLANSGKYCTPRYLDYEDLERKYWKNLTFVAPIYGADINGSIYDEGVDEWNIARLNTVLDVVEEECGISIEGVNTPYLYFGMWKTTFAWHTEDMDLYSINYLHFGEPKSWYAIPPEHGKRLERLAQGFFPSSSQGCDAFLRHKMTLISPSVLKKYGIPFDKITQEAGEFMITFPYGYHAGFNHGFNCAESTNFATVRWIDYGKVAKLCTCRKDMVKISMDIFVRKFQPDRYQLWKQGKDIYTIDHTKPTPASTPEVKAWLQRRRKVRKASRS
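Material: N-terminal GST-fused human GASC-1 (KDM4C) fragment, residues 2-372. Input: 10 nM enzyme. Incubation: enzyme reaction 30 min, then detection 60 min, both room temperature. Doses: one test concentration per compound. Read-out basis: inhibition from TR-FRET ratio decrease. Detection: LANCE TR-FRET, excitation 340 nm, emissions 618 and 671 nm.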
T cruzi growth-1 – T. cruzi intracellular proliferation inhibitors, primary screen, cell-based, beta-gal Tulahuen parasites, NIH3T3 host, luminescence | T. cruzi beta-gal in NIH3T3, GalScreen luminescence, 90 h | inhibition, % at 8.34 µM | 77,000 tested, 5.9% active;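 active = mean inhibition above about 93%, with at least 55% of replicates each passing it, limit read from the data, passing the limit was not always enough; inconclusive = only one of those two conditions holds; inactive = neither condition holds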
Pf Dd2 growth – P. falciparum Dd2 growth inhibitors, primary screen, SYBR Green fluorescence, single dose replicates; 72 h; stronger effect = lower value; activity change, % at 10 µM; 94,000 tested, 2.3% active; in the data active = activity change below about -80%; inconclusive = no clear call, values can overlap the other calls
T cruzi growth-2 – T. cruzi intracellular proliferation inhibitors, confirmation, cell-based, NIH3T3 host, beta-gal parasite, luminescence, cherry-pick; shares compounds with T cruzi growth-1; T. cruzi beta-gal in NIH3T3, GalScreen luminescence, 90 h; inhibition, % at 8.35 µM; 5,600 tested, 72% active;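 active = mean replicate inhibition above about 95% and at least 55% of replicates individually reaching it, limit read from the data; inconclusive = only one of the two criteria is met; inactive = neither criterion is met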
T cruzi growth-3 – inhibitors of intracellular T. cruzi replication, confirmation, NIH3T3 host cells, beta-gal parasites, cherry-pick, set 2; shares compounds with T cruzi growth-1; T. cruzi beta-gal in NIH3T3, GalScreen luminescence, 90 h; inhibition, % at 2.09 µM; 5,600 tested, 21% active; AID 651740, 2012;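 active = mean inhibition above about 95%, with at least 55% of replicates also reaching it, limit read from the data; inconclusive = meets just one of the two conditions; inactive = meets neither condition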;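 also: plate controls were neutral control median for no effect and positive control median for full effect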
NIH3T3 tox – cytotoxicity in mouse NIH/3T3 fibroblasts, confirmation, cytotoxicity control for T. cruzi proliferation inhibitor project, cell-based, cherry-pick, single point; cytotoxicity (signal decrease), % at 8.35 µM; shares compounds with T cruzi growth-1; NIH/3T3 viability, CellTiter-Glo ATP luminescence, 90 h; 5,600 tested, 14% active;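 active = mean signal decrease across replicates above about 35% based on untreated-well scatter, with enough replicates individually passing, limit read from the data; inconclusive = no rule stated though some were filed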;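 also: 0% = median of neutral control wells and 100% = median of positive control wells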
NIH3T3 tox 2 – NIH/3T3 fibroblast cytotoxicity, confirmation, cytotoxicity control, cell-based, cherry-pick, single point, set 2. shares compounds with T cruzi growth-1. NIH/3T3 viability, CellTiter-Glo ATP luminescence, 90 h. inhibition, % at 24.9 µM. 5,600 tested, 56% active;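 active = mean loss of cell viability signal at or above a set limit, and enough replicates individually reaching it; inconclusive = meets only the mean limit or only the replicate share; inactive = meets neither condition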;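 also: 0% = median of neutral control wells and 100% = median of positive control wells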
* hit, by the source's call; ? = inconclusive; nt = not tested or not shown. Hits are enriched below; roughly 5.8% of the tested compounds scored in any of these assays.

SMILES	IDH1 mut inh	KDM4C inh	T cruzi growth-1	Pf Dd2 growth	T cruzi growth-2	T cruzi growth-3	NIH3T3 tox	NIH3T3 tox 2
C[C@@H]1CCCCO[C@H](CN(C)S(=O)(=O)c2ccc(Cl)cc2)[C@H](C)CN([C@H](C)CO)C(=O)c2cc(NS(=O)(=O)c3ccccc3)ccc2O1	5	-1	99	-70	nt	nt	nt	nt
C[C@@H]1CN([C@@H](C)CO)S(=O)(=O)c2ccc(-c3ccccc3)cc2O[C@@H]1CN(C)C(=O)C1CCCCC1	nt	-1	97*	-6	103*	82	26	80*
O=C(Nc1cc(Cl)cc(Cl)c1)N[C@H]1CC[C@H](CCNS(=O)(=O)c2cccc(F)c2)O[C@@H]1CO	0	0	112*	3	108*	7	16	97*
C[C@@H]1CCCCO[C@@H](CN(C)C(=O)Cc2ccccc2)[C@@H](C)CN([C@H](C)CO)C(=O)c2cc(NC(=O)Nc3cccc4ccccc34)ccc2O1	nt	-2	54	5	nt	nt	nt	nt
COc1ccc(C(=O)CSc2nc3cc(C)c(C)cc3[nH]2)cc1OC	-1	nt	nt	nt	nt	nt	nt	nt
O=C(Cc1ccccc1)N1CC[C@@H]2[C@H]1c1cc(-c3ccccc3F)ccc1N[C@@H]2CO	nt	1	113*	-15	89	67	-10	53*
CC=Cc1ccc2n(c1=O)C[C@@H]1[C@@H](CO)[C@H](C(=O)Nc3ccc(-c4ccccc4)cc3)[C@H]2N1C(=O)CC (mixture of isomers)	nt	-3	135*	nt	103*	13	24	48*
C[C@H](CO)N1C[C@H](C)[C@H](CN(C)Cc2ccc(C(=O)Nc3ccccc3N)cc2)Oc2c(NC(=O)c3nc4ccccc4s3)cccc2C1=O	0	-1	?	-93*	102*	105*	23	64*
O=C(Nc1cccc(F)c1)N[C@H]1CC[C@H](CCNS(=O)(=O)c2cccc(Cl)c2)O[C@@H]1CO	-1	0	152*	-32	63	15	-1	18
Cc1ccc(S(=O)(=O)N(C)C[C@@H]2Oc3cc(C#CC4CCCC4)ccc3S(=O)(=O)N([C@@H](C)CO)C[C@H]2C)cc1	0	6	127*	-69	101*	99*	46*	77*
CN1C(=O)c2cc(NC(=O)c3cccc(C(F)(F)F)c3)ccc2OC[C@@H]2O[C@H](CC(=O)NCCN3CCCC3)CC[C@@H]21	nt	-2	98*	0	99*	82	-6	7
CC(C)C#Cc1ccc2c(c1)O[C@@H](CN(C)C(=O)C1CCCCC1)[C@@H](C)CN([C@@H](C)CO)S2(=O)=O	nt	0	?	-30	102*	83	17	107*
Cc1noc(C)c1S(=O)(=O)Nc1ccc2c(c1)C(=O)N([C@@H](C)CO)C[C@@H](C)[C@H](CN(C)Cc1ccc(Cl)c(Cl)c1)OCCCC[C@@H](C)O2	nt	-2	?	-58	87	104*	57*	105*
O=C(O)c1ccc(C(Nc2ccccn2)c2cc(Cl)c3cccnc3c2O)cc1 (stereo unspecified)	0	nt	nt	nt	nt	nt	nt	nt
CCn1c(SCC(=O)Nc2ccccc2C(F)(F)F)nnc1-c1cccc([N+](=O)[O-])c1	0	nt	nt	nt	nt	nt	nt	nt
O=C(Cn1cnc([N+](=O)[O-])n1)Nc1ccc(N2CCOCC2)c(Cl)c1	0	nt	nt	nt	nt	nt	nt	nt
COc1cccc(S(=O)(=O)N2C[C@@H]3N[C@H](C2)C3c2ccc(-c3cccc(C)c3)cc2)c1 (stereo partly specified)	nt	5	nt	11	nt	nt	nt	nt
Cc1noc(C)c1NC(=O)N1C[C@@H](O)COC[C@@H]2O[C@@H](CC(=O)NCC3CC3)CC[C@H]21	nt	1	77	nt	nt	nt	nt	nt
C[C@H]1CCCCO[C@@H](CN(C)C(=O)Nc2ccccc2)[C@@H](C)CN([C@@H](C)CO)C(=O)c2cc(NC(=O)Nc3ccc4c(c3)OCO4)ccc2O1	1	1	123*	1	113*	60	8	-2
COc1ccc2c3c(n(C)c2c1)[C@H](CO)N(C(=O)c1ccc(F)cc1)CC31CN(C(=O)Nc2ccc(F)cc2)C1	nt	-2	nt	-76	nt	nt	nt	nt
